Where “and” joins values, the source holds several entries; their conditions need not be identical. Identical values can stand only once.
Test system: U2OS
Assay: Multiplex assay against U2OS
Assay type: toxicity, cell-based
Settings: human, number of replicates 2
How it was run: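 With compound added, live cells were imaged on a CQ1 microscope at 37°C and 5% CO2; staining with Hoechst33342, BioTracker Green Microtubule Cytoskeleton Dye, MitoTracker Red and Annexin V Alexa Fluor 680 had been done at seeding. The CellPathfinder machine-learning gating scheme split cells into Hoechst high-intensity objects or normal cells, normal cells into healthy, pyknosed or fragmented nuclei, and pyknosed cells into mitotic or apoptotic. The tubulin, mitochondrial-mass and membrane-permeability phenotypes are per cents of healthy-nucleus cells.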

[1] = 12 h, 1 µM, compound concentration 1 uM
[2] = 12 h, 10 µM, compound concentration 10 uM
[3] = 24 h, 1 µM, compound concentration 1 uM
[4] = 24 h, 10 µM, compound concentration 10 uM
[5] = 48 h, 1 µM, compound concentration 1 uM
[6] = 48 h, 10 µM, compound concentration 10 uM

`C[C@@H](OC[C@@]1(c2ccccc2)CC[C@]2(CCC(=O)N2)CN1)c1cc(C(F)(F)F)cc(C(F)(F)F)c1` [ROLAPITANT] was tested, and the “Population Apoptotic (%)” value [1] was 20% and 40%, the “Population Fragmented Nuclei (%)” value [1] was 11% and 3% and the “Population Healthy Nuclei (%)” value [1] was 73% and 86%. The “Population Hoechst High Intensity Objects (%)” value [1] was 0%, the “Population Membrane Permeable-Phenotype (%)” value [1] was 4% and 1% and the “Population Mitochondria Different-Phenotype (%)” value [1] was 0%. The “Population Mitotic Cells (%)” value [1] was 80% and 59%, the “Population Normal (%)” value [1] was 100% and the “Population Pyknosed Nuclei (%)” value [1] was 14% and 9%. For the same compound, the “Population Tubulin-Different-Phenotype (%)” value [1] was 76% and 86%, the “Population Apoptotic (%)” value [2] was 37% and 50% and the “Population Healthy Nuclei (%)” value [2] was 85% and 71%. The “Population Hoechst High Intensity Objects (%)” value [2] was 0%, the “Population Membrane Permeable-Phenotype (%)” value [2] was 1% and 5% and the “Population Mitochondria Different-Phenotype (%)” value [2] was 0% and 5%. The “Population Mitotic Cells (%)” value [2] was 62% and 50%, the “Population Normal (%)” value [2] was 99% and 100% and the “Population Pyknosed Nuclei (%)” value [2] was 8% and 7%. For the same compound, the “Population Tubulin-Different-Phenotype (%)” value [2] was 87% and 30%, the “Population Apoptotic (%)” value [3] was 100% and 52% and the “Population Fragmented Nuclei (%)” value [3] was 7% and 2%. For the same compound, the “Population Healthy Nuclei (%)” value [3] was 90% and 87%, the “Population Hoechst High Intensity Objects (%)” value [3] was 0% and the “Population Membrane Permeable-Phenotype (%)” value [3] was 0% and 1%. The “Population Mitochondria Different-Phenotype (%)” value [3] was 0% and 1%, the “Population Normal (%)” value [3] was 100% and the “Population Pyknosed Nuclei (%)” value [3] was 2% and 9%. For the same compound, the “Population Tubulin-Different-Phenotype (%)” value [3] was 77% and 90%, the “Population Apoptotic (%)” value [4] was 48% and 50% and the “Population Healthy Nuclei (%)” value [4] was 89% and 77%. For the same compound, the “Population Hoechst High Intensity Objects (%)” value [4] was 0%, the “Population Membrane Permeable-Phenotype (%)” value [4] was 0% and 3% and the “Population Mitochondria Different-Phenotype (%)” value [4] was 0% and 3%. For the same compound, the “Population Mitotic Cells (%)” value [4] was 51% and 50%, the “Population Normal (%)” value [4] was 99% and 100% and the “Population Pyknosed Nuclei (%)” value [4] was 7% and 5%. For the same compound, the “Population Tubulin-Different-Phenotype (%)” value [4] was 91% and 35%, the “Population Apoptotic (%)” value [5] was 40% and 48% and the “Population Fragmented Nuclei (%)” value [5] was 5% and 1%. For the same compound, the “Population Healthy Nuclei (%)” value [5] was 87% and 92%, the “Population Hoechst High Intensity Objects (%)” value [5] was 0% and the “Population Membrane Permeable-Phenotype (%)” value [5] was 1%. For the same compound, the “Population Mitochondria Different-Phenotype (%)” value [5] was 0%, the “Population Mitotic Cells (%)” value [5] was 60% and 51% and the “Population Normal (%)” value [5] was 100% and 99%. The “Population Pyknosed Nuclei (%)” value [5] was 6% and 5%, the “Population Tubulin-Different-Phenotype (%)” value [5] was 87% and 91% and the “Population Apoptotic (%)” value [6] was 48% and 28%. For the same compound, the “Population Fragmented Nuclei (%)” value [6] was 2% and 7%, the “Population Healthy Nuclei (%)” value [6] was 90% and 78% and the “Population Hoechst High Intensity Objects (%)” value [6] was 0%. The “Population Membrane Permeable-Phenotype (%)” value [6] was 0% and 4%, the “Population Mitochondria Different-Phenotype (%)” value [6] was 0% and 4% and the “Population Mitotic Cells (%)” value [6] was 51% and 71%. The “Population Normal (%)” value [6] was 100% and the “Population Pyknosed Nuclei (%)” value [6] was 6% and 13%.

`CC(C)S(=O)(=O)c1ccccc1Nc1nc(N[C@@H]2CCCN(CCCCCCCNC(=O)COc3cccc4c3C(=O)N(C3CCC(=O)N(C)C3=O)C4=O)C2)ncc1Cl` (some centres undefined) was tested, and the “Population Apoptotic (%)” value [1] was 93% and 83%, the “Population Healthy Nuclei (%)” value [1] was 34% and 71% and the “Population Hoechst High Intensity Objects (%)” value [1] was 0%. For the same compound, the “Population Mitochondria Different-Phenotype (%)” value [1] was 8% and 7%, the “Population Mitotic Cells (%)” value [1] was 6% and 16% and the “Population Normal (%)” value [1] was 100%. For the same compound, the “Population Pyknosed Nuclei (%)” value [1] was 22% and 23%, the “Population Tubulin-Different-Phenotype (%)” value [1] was 69% and 61% and the “Total Cell Count” value [1] was 66 and 157. For the same compound, the “Population Apoptotic (%)” value [2] was 85% and 77%, the “Population Healthy Nuclei (%)” value [2] was 48% and 56% and the “Population Hoechst High Intensity Objects (%)” value [2] was 0% and 1%. The “Population Membrane Permeable-Phenotype (%)” value [2] was 80% and 93%, the “Population Mitochondria Different-Phenotype (%)” value [2] was 66% and 54% and the “Population Mitotic Cells (%)” value [2] was 14% and 22%. For the same compound, the “Population Normal (%)” value [2] was 100% and 98%, the “Population Pyknosed Nuclei (%)” value [2] was 22% and 37% and the “Population Tubulin-Different-Phenotype (%)” value [2] was 100%. For the same compound, the “Population Apoptotic (%)” value [3] was 85% and 89%, the “Population Fragmented Nuclei (%)” value [3] was 26% and 13% and the “Population Healthy Nuclei (%)” value [3] was 29% and 51%. The “Population Hoechst High Intensity Objects (%)” value [3] was 1% and 0%, the “Population Membrane Permeable-Phenotype (%)” value [3] was 0% and 6% and the “Population Mitochondria Different-Phenotype (%)” value [3] was 0% and 4%. For the same compound, the “Population Mitotic Cells (%)” value [3] was 14% and 10%, the “Population Normal (%)” value [3] was 98% and 100% and the “Population Pyknosed Nuclei (%)” value [3] was 44% and 34%. The “Population Tubulin-Different-Phenotype (%)” value [3] was 77% and 84%, the “Total Cell Count” value [3] was 62 and 166 and the “Population Apoptotic (%)” value [4] was 85% and 93%. For the same compound, the “Population Fragmented Nuclei (%)” value [4] was 8% and 12%, the “Population Hoechst High Intensity Objects (%)” value [4] was 0% and 1% and the “Population Membrane Permeable-Phenotype (%)” value [4] was 50% and 40%. For the same compound, the “Population Mitochondria Different-Phenotype (%)” value [4] was 50% and 64%, the “Population Mitotic Cells (%)” value [4] was 14% and 6% and the “Population Normal (%)” value [4] was 100% and 98%. The “Population Pyknosed Nuclei (%)” value [4] was 84% and 57%, the “Population Tubulin-Different-Phenotype (%)” value [4] was 100% and 68% and the “Population Apoptotic (%)” value [5] was 89% and 93%. The “Population Fragmented Nuclei (%)” value [5] was 19% and 13%, the “Population Healthy Nuclei (%)” value [5] was 29% and 44% and the “Population Hoechst High Intensity Objects (%)” value [5] was 0%. For the same compound, the “Population Membrane Permeable-Phenotype (%)” value [5] was 5% and 9%, the “Population Mitochondria Different-Phenotype (%)” value [5] was 0% and 5% and the “Population Mitotic Cells (%)” value [5] was 10% and 6%. The “Population Normal (%)” value [5] was 100% and 99%, the “Population Pyknosed Nuclei (%)” value [5] was 50% and 41% and the “Population Tubulin-Different-Phenotype (%)” value [5] was 70% and 87%. The “Population Apoptotic (%)” value [6] was 100% and 94%, the “Population Fragmented Nuclei (%)” value [6] was 9% and 10% and the “Population Healthy Nuclei (%)” value [6] was 18% and 14%. The “Population Hoechst High Intensity Objects (%)” value [6] was 4% and 3%, the “Population Membrane Permeable-Phenotype (%)” value [6] was 75% and 62% and the “Population Mitochondria Different-Phenotype (%)” value [6] was 100% and 53%. For the same compound, the “Population Mitotic Cells (%)” value [6] was 0% and 5%, the “Population Normal (%)” value [6] was 95% and 96% and the “Population Pyknosed Nuclei (%)” value [6] was 72% and 75%. The “Population Tubulin-Different-Phenotype (%)” value [6] was 75% and 96%.

With `CS(=O)(=O)c1ccc(C(=O)Nc2cccc(COc3ccc(Br)cc3CN3CCC[C@H](O)C3)c2)c(Cl)c1.O=CO` the “Population Healthy Nuclei (%)” value [1] was 84% and 83%, the “Population Hoechst High Intensity Objects (%)” value [1] was 0% and the “Population Pyknosed Nuclei (%)” value [1] was 15%. For the same compound, the “Population Apoptotic (%)” value [2] was 66% and 52%, the “Population Healthy Nuclei (%)” value [2] was 69% and 75% and the “Population Hoechst High Intensity Objects (%)” value [2] was 0%. The “Population Pyknosed Nuclei (%)” value [2] was 15% and 18%, the “Population Healthy Nuclei (%)” value [3] was 74% and 83% and the “Population Hoechst High Intensity Objects (%)” value [3] was 0%. The “Population Apoptotic (%)” value [4] was 90%, the “Population Healthy Nuclei (%)” value [4] was 65% and 70% and the “Population Hoechst High Intensity Objects (%)” value [4] was 0%. The “Population Apoptotic (%)” value [5] was 77% and 76%, the “Population Healthy Nuclei (%)” value [5] was 53% and 83% and the “Population Hoechst High Intensity Objects (%)” value [5] was 0%. For the same compound, the “Population Pyknosed Nuclei (%)” value [5] was 19%, the “Population Apoptotic (%)” value [6] was 93% and 86% and the “Population Healthy Nuclei (%)” value [6] was 43% and 57%. For the same compound, the “Population Hoechst High Intensity Objects (%)” value [6] was 0% and the “Population Pyknosed Nuclei (%)” value [6] was 34% and 29%.
